{"source": "paper PMC4212002", "about": "(Molecular Pharmaceutics, 2014)", "key": {"[1]": {"tested_on": "integrin αvβ3 (U87MG cells)", "conditions": "read-out: U87MG IC50; binding to U87MG cells; ref 22 and 23; cited from earlier work"}, "[2]": {"biological_target": "integrin αvβ3 (Homo sapiens, UniProt P05106+P06756)", "sequence (P06756 31-889)": "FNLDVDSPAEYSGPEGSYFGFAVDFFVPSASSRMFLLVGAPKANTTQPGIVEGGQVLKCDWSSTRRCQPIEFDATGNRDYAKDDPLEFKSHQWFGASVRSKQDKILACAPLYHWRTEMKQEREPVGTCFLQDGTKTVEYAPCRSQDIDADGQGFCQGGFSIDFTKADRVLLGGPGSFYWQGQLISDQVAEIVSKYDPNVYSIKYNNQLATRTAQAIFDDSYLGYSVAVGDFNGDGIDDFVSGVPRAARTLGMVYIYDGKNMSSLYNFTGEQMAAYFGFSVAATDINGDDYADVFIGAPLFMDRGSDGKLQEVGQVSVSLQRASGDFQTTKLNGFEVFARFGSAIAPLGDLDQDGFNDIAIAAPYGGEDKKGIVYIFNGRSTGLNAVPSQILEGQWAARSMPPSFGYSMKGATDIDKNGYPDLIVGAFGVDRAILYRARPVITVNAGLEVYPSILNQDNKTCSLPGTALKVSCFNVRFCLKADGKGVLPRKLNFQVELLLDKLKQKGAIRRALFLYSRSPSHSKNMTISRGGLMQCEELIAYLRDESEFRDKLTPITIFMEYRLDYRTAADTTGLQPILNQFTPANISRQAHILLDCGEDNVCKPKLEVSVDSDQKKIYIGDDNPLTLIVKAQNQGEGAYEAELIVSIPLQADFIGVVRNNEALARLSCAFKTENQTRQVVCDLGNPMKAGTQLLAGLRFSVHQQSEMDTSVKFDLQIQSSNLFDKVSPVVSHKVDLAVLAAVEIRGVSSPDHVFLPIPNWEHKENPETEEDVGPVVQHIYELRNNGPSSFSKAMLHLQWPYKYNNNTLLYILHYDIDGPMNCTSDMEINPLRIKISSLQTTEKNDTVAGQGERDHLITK", "sequence (P06756 891-992)": "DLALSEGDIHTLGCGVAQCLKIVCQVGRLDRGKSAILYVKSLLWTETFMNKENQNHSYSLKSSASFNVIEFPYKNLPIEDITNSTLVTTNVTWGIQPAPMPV", "sequence (P05106 27-718)": "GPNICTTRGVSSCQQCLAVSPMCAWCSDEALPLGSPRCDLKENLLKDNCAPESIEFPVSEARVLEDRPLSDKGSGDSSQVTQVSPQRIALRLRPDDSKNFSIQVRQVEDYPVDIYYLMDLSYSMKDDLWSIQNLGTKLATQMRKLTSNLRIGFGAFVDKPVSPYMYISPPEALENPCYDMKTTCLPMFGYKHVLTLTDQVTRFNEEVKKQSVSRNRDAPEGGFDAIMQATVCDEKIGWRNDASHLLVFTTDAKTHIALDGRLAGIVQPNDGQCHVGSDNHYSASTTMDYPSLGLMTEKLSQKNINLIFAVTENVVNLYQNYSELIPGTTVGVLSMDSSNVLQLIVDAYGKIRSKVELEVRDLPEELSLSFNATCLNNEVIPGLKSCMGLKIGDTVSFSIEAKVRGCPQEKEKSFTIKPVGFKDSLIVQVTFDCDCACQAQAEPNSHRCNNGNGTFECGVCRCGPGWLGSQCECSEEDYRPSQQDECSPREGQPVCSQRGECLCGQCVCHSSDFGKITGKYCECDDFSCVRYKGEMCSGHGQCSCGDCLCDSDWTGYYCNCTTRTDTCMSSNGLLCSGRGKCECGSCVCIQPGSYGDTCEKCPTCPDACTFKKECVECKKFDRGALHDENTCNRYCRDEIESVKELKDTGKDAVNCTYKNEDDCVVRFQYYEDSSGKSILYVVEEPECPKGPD", "conditions": "cited from earlier work"}, "[3]": {"tested_on": "integrin αvβ5", "conditions": "cited from earlier work"}, "[4]": {"tested_on": "integrin α5β1", "conditions": "cited from earlier work"}, "[5]": {"tested_on": "integrin αiibβ3", "conditions": "cited from earlier work"}, "[6]": {"test": "In vitro stability in PBS buffer", "assay_type": "physicochemical", "conditions": "0.01 M PBS pH 7.4, 1 h, room temperature, 3.7–5.55 MBq, radio-HPLC", "method_in_brief": "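The radiotracer was reconstituted in PBS and sterile-filtered (0.22 μm) before incubation. After incubation, samples were analysed by radio-HPLC. Percent intact peptide was obtained by quantifying the peaks for intact peptide and for degradation products.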"}, "[7]": {"tested_on": "U87MG cells", "test": "U87MG cell uptake assay", "assay_type": "cell-based, human", "conditions": "for cell uptake (% of added radioactivity): 37 kBq/well, mean ± SD, triplicate", "method_in_brief": "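U87MG cells were grown in high-glucose DMEM with 10% FBS and 1% pen-strep (37 °C, 5% CO2) and trypsinised at 70–80% confluence. Cells (1 × 10^5/well) attached overnight and were PBS-washed, then exposed to 37 kBq radiotracer per well in medium ± 2 μg/well c(RGDyK) at 37 or 4 °C for 15–120 min. Cells were washed, lysed in 1.0 M NaOH and γ-counted as % added activity. Two experiments, triplicate wells.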"}, "[8]": {"test": "Small animal PET imaging quantification", "assay_type": "in vivo, mouse", "conditions": "mouse, tumor, iv, 3.7 MBq, total radioactivity", "method_in_brief": "(§1)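 Female nude mice carried s.c. U87MG shoulder xenografts of 0.5–1 cm, n = 4 per group. About 3.7 MBq (100 μCi) of radiotracer was given via tail vein, with or without ~330 μg c(RGDyK) coinjected. Mice were scanned on a small-animal PET at 0.5, 1 and 2 h p.i. under isoflurane (5% induction, 2% maintenance in 100% O2). Images were reconstructed by OSEM 2D and regional uptake quantified as %ID/g.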"}, "[9]": {"tested_on": "U87MG tumor-bearing mice", "test": "Small animal PET imaging quantification", "assay_type": "in vivo, mouse", "conditions": "U87MG xenograft mice, within 2 h p.i.", "method_in_brief": "as §1"}, "[10]": {"test": "Biodistribution study", "assay_type": "in vivo, mouse", "conditions": "nude, mouse, iv, total radioactivity", "method_in_brief": "(§2)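 Female athymic nude mice bore s.c. right-shoulder xenografts (~1 × 10^7 U87MG cells in 100 μL PBS, grown 2–3 weeks to 0.5–1 cm). The radiofluorinated peptide (1.85–3.7 MBq) was given via tail vein; mice were killed 0.5–2.5 h p.i. Tissues were weighed and γ-counted and expressed as %ID/g, n = 4 per group. A blocking group was coinjected with 330 μg c(RGDyK) and examined at 2.5 h.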"}, "[11]": {"tested_on": "U87MG tumor-bearing mice", "test": "Biodistribution study", "assay_type": "in vivo, mouse", "conditions": "U87MG xenograft nude mice, i.v., 2.5 h p.i., mean ± SD n = 4", "method_in_brief": "as §2"}}, "note": "Positions of bridges follow the written chain, without caps; N, C: chain ends. Residues, ends and D or L forms follow the SMILES beside them."}
{"molecule": "CSCC[C@@H]1NC(=O)[C@H](CC(=O)O)NC(=O)CNC(=O)[C@H](CCCNC(=N)N)NC(=O)[C@H](C)NC(=O)[C@H](CCC(=O)O)NC(=O)[C@H](CCCNC(=N)N)NC(=O)[C@@H]2CSSC[C@@H]3NC(=O)[C@H](CO)NC(=O)[C@H]([C@@H](C)O)NC(=O)[C@@H]4CCCN4C(=O)[C@H](C)NC(=O)[C@H](Cc4c[nH]c5ccccc45)NC(=O)[C@H](CC(=O)O)NC(=O)CNC(=O)[C@H](CCCNC(=N)N)NC(=O)CNC(=O)[C@H](CCC(N)=O)NC(=O)[C@@H]4CCCN4C(=O)[C@@H](NC(=O)CN)CSSC[C@H](NC(=O)CNC(=O)[C@H](C)NC(=O)[C@H](CC(C)C)NC(=O)[C@H](CSSC[C@@H](C(=O)NCC(N)=O)NC(=O)[C@H]([C@@H](C)O)NC(=O)[C@H](CCCNC(=N)N)NC(=O)[C@@H]4CCCN4C1=O)NC(=O)[C@H](CC(=O)O)NC(=O)[C@H](CO)NC(=O)[C@H](CC(=O)O)NC(=O)[C@H](CCC(N)=O)NC(=O)[C@H](CO)NC3=O)C(=O)N[C@@H](C(C)C)C(=O)N2", "note": "[3-4A] (H-GCPQGRGDWAPTSCSQDSDCLAGCVCREARGDMPRTCG-NH2; disulfide 2-24, 14-26, 20-37; C-terminus assumed)", "values": [{"measurement": "IC50", "setting": "[1]", "value": "5 ± 2", "unit": "nM"}, {"measurement": "binding affinity to integrin αvβ3", "setting": "[2]", "value": "high binding affinity"}, {"measurement": "binding affinity to integrin αvβ5", "setting": "[3]", "value": "high binding affinity"}, {"measurement": "binding affinity for integrin α5β1", "setting": "[4]", "value": "lower affinity"}, {"measurement": "binding affinity for integrin αiibβ3", "setting": "[5]", "value": "lower affinity"}]}
{"molecule": "CSCC[C@@H]1NC(=O)[C@H](CC(=O)O)NC(=O)CNC(=O)[C@H](CCCNC(=N)N)NC(=O)[C@H](C)NC(=O)[C@H](CCC(=O)O)NC(=O)[C@H](CCCNC(=N)N)NC(=O)[C@@H]2CSSC[C@@H]3NC(=O)[C@H](CO)NC(=O)[C@H]([C@@H](C)O)NC(=O)[C@@H]4CCCN4C(=O)[C@H](C)NC(=O)[C@H](Cc4c[nH]c5ccccc45)NC(=O)[C@H](CC(=O)O)NC(=O)CNC(=O)[C@H](CCCNC(=N)N)NC(=O)CNC(=O)[C@H](CCC(N)=O)NC(=O)[C@@H]4CCCN4C(=O)[C@@H](NC(=O)CNC(=O)C(C)F)CSSC[C@H](NC(=O)CNC(=O)[C@H](C)NC(=O)[C@H](CC(C)C)NC(=O)[C@H](CSSC[C@@H](C(=O)NCC(N)=O)NC(=O)[C@H]([C@@H](C)O)NC(=O)[C@H](CCCNC(=N)N)NC(=O)[C@@H]4CCCN4C1=O)NC(=O)[C@H](CC(=O)O)NC(=O)[C@H](CO)NC(=O)[C@H](CC(=O)O)NC(=O)[C@H](CCC(N)=O)NC(=O)[C@H](CO)NC3=O)C(=O)N[C@@H](C(C)C)C(=O)N2", "note": "(stereo partly shown) [^18F-FP–3-4A]", "values": [{"measurement": "intact probe after incubation in PBS", "setting": "[6]", "value": "completely intact"}, {"measurement": "accumulation in cells at 37 °C compared to 4 °C", "setting": "[7]", "value": "2–3 fold"}, {"measurement": "inhibition of cell uptake by excess c(RGDyK)", "setting": "[7]; 4 °C, 1 h, 2 μg/well c(RGDyK)", "value": 31.82, "unit": "%"}, {"measurement": "cell uptake (% of added radioactivity)", "setting": "[7]; 4 °C, 15 min", "value": "0.32 ± 0.02", "unit": "%"}, {"measurement": "cell uptake (% of added radioactivity)", "setting": "[7]; 4 °C, 30 min", "value": "0.41 ± 0.11", "unit": "%"}, {"measurement": "cell uptake (% of added radioactivity)", "setting": "[7]; 4 °C, 60 min", "value": "0.44 ± 0.05", "unit": "%"}, {"measurement": "cell uptake (% of added radioactivity)", "setting": "[7]; 4 °C, 120 min", "value": "0.51 ± 0.04", "unit": "%"}, {"measurement": "cell uptake (% of added radioactivity)", "setting": "[7]; 37 °C, 15 min", "value": "0.71 ± 0.07", "unit": "%"}, {"measurement": "cell uptake (% of added radioactivity)", "setting": "[7]; 37 °C, 30 min", "value": "0.90 ± 0.04", "unit": "%"}, {"measurement": "cell uptake (% of added radioactivity)", "setting": "[7]; 37 °C, 60 min", "value": "1.44 ± 0.04", "unit": "%"}, {"measurement": "cell uptake (% of added radioactivity)", "setting": "[7]; 37 °C, 120 min", "value": "1.50 ± 0.07", "unit": "%"}, {"measurement": "tissue uptake at 0.5 h", "setting": "[8]", "value": "3.87 ± 0.66", "unit": "%ID/g"}, {"measurement": "in vivo defluorination (bone uptake on PET)", "setting": "[9]", "value": "no observable defluorination"}, {"measurement": "tissue to tissue ratio at 0.5 h", "setting": "[10]; tumor and blood", "value": "5.94 ± 0.94"}, {"measurement": "tissue to tissue ratio at 1 h", "setting": "[10]; tumor and blood", "value": "4.39 ± 0.82"}, {"measurement": "tissue to tissue ratio at 2.5 h", "setting": "[10]; tumor and blood", "value": "3.12 ± 0.55"}, {"measurement": "tissue to tissue ratio at 0.5 h", "setting": "[10]; tumor and kidney", "value": "0.57 ± 0.19"}, {"measurement": "tissue to tissue ratio at 1 h", "setting": "[10]; tumor and kidney", "value": "0.6 ± 0.12"}, {"measurement": "tissue to tissue ratio at 2.5 h", "setting": "[10]; tumor and kidney", "value": "0.72 ± 0.15"}, {"measurement": "tissue to tissue ratio at 0.5 h", "setting": "[10]; tumor and liver", "value": "5.55 ± 0.63"}, {"measurement": "tissue to tissue ratio at 1 h", "setting": "[10]; tumor and liver", "value": "5.69 ± 0.88"}, {"measurement": "tissue to tissue ratio at 2.5 h", "setting": "[10]; tumor and liver", "value": "3.15 ± 0.74"}, {"measurement": "tissue to tissue ratio at 0.5 h", "setting": "[10]; tumor and lung", "value": "2.22 ± 0.45"}, {"measurement": "tissue to tissue ratio at 1 h", "setting": "[10]; tumor and lung", "value": "1.44 ± 0.31"}, {"measurement": "tissue to tissue ratio at 2.5 h", "setting": "[10]; tumor and lung", "value": "1.64 ± 0.01"}, {"measurement": "tissue to tissue ratio at 0.5 h", "setting": "[10]; tumor and muscle", "value": "10.8 ± 1.52"}, {"measurement": "tissue to tissue ratio at 1 h", "setting": "[10]; tumor and muscle", "value": "10.1 ± 1.22"}, {"measurement": "tissue to tissue ratio at 2.5 h", "setting": "[10]; tumor and muscle", "value": "3.47 ± 0.07"}, {"measurement": "tissue to tissue ratio at 0.5 h", "setting": "[10]; tumor and pancreas", "value": "12 ± 1.94"}, {"measurement": "tissue to tissue ratio at 1 h", "setting": "[10]; tumor and pancreas", "value": "6.06 ± 0.54"}, {"measurement": "tissue to tissue ratio at 2.5 h", "setting": "[10]; tumor and pancreas", "value": "3.96 ± 1.24"}, {"measurement": "tissue to tissue ratio at 0.5 h", "setting": "[10]; tumor and spleen", "value": "4.28 ± 0.4"}, {"measurement": "tissue to tissue ratio at 1 h", "setting": "[10]; tumor and spleen", "value": "2.63 ± 0.32"}, {"measurement": "tissue to tissue ratio at 2.5 h", "setting": "[10]; tumor and spleen", "value": "1.83 ± 0.16"}, {"measurement": "liver uptake", "setting": "[11]", "value": 0.29, "unit": "% ID/g"}]}
